Assay results as given in ChEMBL document CHEMBL1772948, “Chemistry and biology of macrolide antiparasitic agents” (J Med Chem, 2011).
In brackets after ≈: the same amount, converted by molar mass. Activity calls are given as the source filed them. No cut-off for these calls is given here.

Tests used:
Toxoplasma gondii [1] = assay: Antiparasitic activity against green fluorescent protein expressing hwgprt deficient Toxoplasma gondii RH infected in HFF assessed as reduction of ycf24/UPRT genes copy number ratio at 10 uM treated for 42 hrs starting 6 hrs after infection followed by reinoculated into fresh HFF monolayers measured after 48 hrs by RT-PCR analysis
Toxoplasma gondii [2] = assay: Antiparasitic activity against green fluorescent protein expressing […] deficient Toxoplasma gondii RH infected in HFF at 5 to 50 uM treated 6 hrs after infection measured after 48 hrs followed by reinoculated into fresh HFF monolayers measured after 48 hrs; format: functional, organism-based
Summary of the method: (§1)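 GFP-expressing RHΔhxgprt tachyzoites were grown on HFF on glass coverslips in 12-well plates (2×10^4/well). Compound was added either with the parasites ("0h", 48 h) or after a 6 h pre-infection and medium change ("6h", 42 h). Parasites per vacuole were counted by fluorescence microscopy in at least 50 random vacuoles per well. Three independent experiments.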

Toxoplasma gondii [3] = assay: Antiparasitic activity against green fluorescent protein expressing hwgprt deficient Toxoplasma gondii RH infected in HFF assessed as reduction of ycf24/UPRT genes copy number ratio at 0.1 uM treated for 48 hrs after 6 hrs infection followed by reinoculated into fresh HFF monolayers measured after 48 hrs by RT-PCR analysis; format: functional
Summary of the method: (§2)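 Tachyzoites were seeded on confluent HFF monolayers in 6-well plates at 2×10^5 per well, in DMEM with 10% FBS and 1% PS at 37 °C, 5% CO2. After 6 h pre-infection, the medium was replaced with medium containing compound for 42 h. Released parasites were reinoculated into fresh HFF without drug for 48 h, collected by centrifugation, and measured by qPCR as the ratio of plastid ycf24 to nuclear UPRT copies. At least triplicate.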

Toxoplasma gondii [4] = assay: Antiparasitic activity against yellow fluorescent protein expressing Toxoplasma gondii 2F-1 treated immediately after infection for 48 hrs followed by reinoculated into fresh HFF monolayers measured after 48 hrs; format: functional, organism-based; settings: 2F-1, 48 h
Summary of the method: (§3)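 Two-cycle protocol in HFF at 37 °C, 5% CO2, DMEM with 10% FBS. "0h": compound added with parasites, 48 h. "6h": parasites pre-incubated 6 h, uninvaded parasites removed, fresh medium with compound added, 42 h. Released tachyzoites were then harvested, purified and inoculated into fresh HFF without compound for the 2nd cycle. At least triplicate.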

Toxoplasma gondii [5] = assay: Antiparasitic activity against clindamycin-resistant Toxoplasma gondii 4 infected in HFF assessed as reduction of ycf24/UPRT genes copy number ratio at 0.1 uM treated for 48 hrs immediately after infection followed by reinoculated into fresh HFF monolayers measured after 48 hrs by RT-PCR analysis; format: functional
Summary of the method: (§4)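 Tachyzoites were seeded on confluent HFF in 6-well plates at 2×10^5 per well, in DMEM with 10% FBS and 1% PS at 37 °C, 5% CO2. Compound was added together with the parasite inoculum, and cultures ran 48 h. Harvested tachyzoites were reinoculated into fresh HFF without drug for a second cycle. Parasites were pelleted by centrifugation and the plastid ycf24 to nuclear UPRT copy ratio was read by qPCR (40 cycles, 94 °C 3 s / 60 °C 30 s). At least triplicate.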

Toxoplasma gondii [6] = assay: Antiparasitic activity against clindamycin-resistant Toxoplasma gondii 4 infected in HFF assessed as reduction of ycf24/UPRT genes copy number ratio at 0.1 uM treated for 48 hrs after 6 hrs infection followed by reinoculated into fresh HFF monolayers measured after 48 hrs by RT-PCR analysis; format: functional
Summary of the method: as §2

Toxoplasma gondii [7] = assay: Antiparasitic activity against clindamycin-resistant Toxoplasma gondii 4 infected in HFF assessed as reduction of ycf24/UPRT genes copy number ratio at 1 uM treated for 48 hrs immediately after infection followed by reinoculated into fresh HFF monolayers measured after 48 hrs by RT-PCR analysis; format: functional
Summary of the method: (§5)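 Tachyzoites were seeded on confluent HFF in 6-well plates at 2×10^5 per well, in DMEM with 10% FBS and 1% PS at 37 °C, 5% CO2. Harvested tachyzoites were reinoculated into fresh HFF without drug for a second cycle. Parasites were pelleted by centrifugation and the plastid ycf24 to nuclear UPRT copy ratio was read by qPCR (40 cycles, 94 °C 3 s / 60 °C 30 s). At least triplicate.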

Toxoplasma gondii [8] = assay: Antiparasitic activity against green fluorescent protein expressing […] deficient Toxoplasma gondii RH infected in HFF assessed as decrease in density of parasitophorous vacuoles at 10 uM treated immediately after infection measured after 24 hrs by microscopic analysis; format: functional, organism-based
Summary of the method: (§6)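 GFP T. gondii RHΔhxgprt in HFF, compound (10 μM) added either with the inoculum ("0h") or after 6 h pre-infection and washing ("6h"); vacuoles per microscope field scored at 24 h, at least 20 random fields from each of three experiments.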

Toxoplasma gondii [9] = assay: Antiparasitic activity against green fluorescent protein expressing […] deficient Toxoplasma gondii RH infected in HFF assessed as parasite doubling time at 5 to 50 uM treated immediately after infection measured after 48 hrs; format: functional
Summary of the method: (§7)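 HFF were grown on glass coverslips in 12-well plates and infected with 2×10^4 GFP tachyzoites per well. Compound was added with the inoculum; the first cycle ran 48 h, and the second cycle ran in fresh HFF without drug. Parasites per vacuole were counted by fluorescence microscopy, at least 50 random vacuoles per well, to derive doubling time. Three independent experiments.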

Toxoplasma gondii [10] = assay: Antiparasitic activity against green fluorescent protein expressing […] deficient Toxoplasma gondii RH assessed as parasite doubling time at 5 to 50 uM treated immediately after infection for 48 hrs followed by reinoculated into fresh HFF monolayers measured after 48 hrs; format: functional
Summary of the method: as §7

Toxoplasma gondii [11] = assay: Antiparasitic activity against Toxoplasma gondii 2F-1 expressing yellow fluorescent protein infected in HFF after 4 days; format: functional, organism-based; settings: 2F-1, 96 h
Toxoplasma gondii [12] = assay: Antiparasitic activity against clindamycin-resistant Toxoplasma gondii 4 infected in HFF assessed as reduction of ycf24/UPRT genes copy number ratio at 10 uM treated for 48 hrs immediately after infection followed by reinoculated into fresh HFF monolayers measured after 48 hrs by RT-PCR analysis; format: functional
Summary of the method: as §4

Toxoplasma gondii [13] = assay: Antiparasitic activity against green fluorescent protein expressing hwgprt deficient Toxoplasma gondii RH infected in HFF at 5 to 50 uM treated immediately after infection measured after 48 hrs followed by reinoculated into fresh HFF monolayers measured after 48 hrs; format: functional, organism-based
Toxoplasma gondii [14] = assay: Antiparasitic activity against green fluorescent protein expressing hwgprt deficient Toxoplasma gondii RH infected in HFF at 5 to 50 uM treated immediately after infection measured after 48 hrs; format: functional, organism-based
Summary of the method: as §1

Toxoplasma gondii [15] = assay: Antiparasitic activity against green fluorescent protein expressing […] deficient Toxoplasma gondii RH infected in HFF assessed as reduction of ycf24/UPRT genes copy number ratio at 0.1 uM treated for 48 hrs immediately after infection followed by reinoculated into fresh HFF monolayers measured after 48 hrs by RT-PCR analysis; format: functional
Summary of the method: as §4

Toxoplasma gondii [16] = assay: Antiparasitic activity against clindamycin-resistant Toxoplasma gondii 4 infected in HFF assessed as reduction of ycf24/UPRT genes copy number ratio at 10 uM treated for 48 hrs after 6 hrs infection followed by reinoculated into fresh HFF monolayers measured after 48 hrs by RT-PCR analysis; format: functional
Summary of the method: as §2

HFF = assay: Cytotoxicity against HFF after 48 hrs by MTS assay; format: cell-based; settings: human
Summary of the method: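 Low-passage HFF seeded in 96-well plates and incubated 24h at 37 °C, then exposed to varying macrolide concentrations for 2 days; medium replaced with fresh medium plus MTS, 4h at 37 °C, absorbance 490 nm; CC50 = dose reducing viability by 50%.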

Toxoplasma gondii [17] = assay: Antiparasitic activity against yellow fluorescent protein expressing Toxoplasma gondii 2F-1 treated 6 hrs after infection for 42 hrs followed by reinoculated into fresh HFF monolayers measured after 48 hrs; format: functional, organism-based
Summary of the method: as §3

Toxoplasma gondii [18] = assay: Antiparasitic activity against clindamycin-resistant Toxoplasma gondii 4 infected in HFF assessed as reduction of ycf24/UPRT genes copy number ratio at 1 uM treated for 48 hrs after 6 hrs infection followed by reinoculated into fresh HFF monolayers measured after 48 hrs by RT-PCR analysis; format: functional
Bacillus subtilis = assay: Antibacterial activity against Bacillus subtilis; format: functional
Toxoplasma gondii [19] = assay: Antiparasitic activity against green fluorescent protein expressing hwgprt deficient Toxoplasma gondii RH infected in HFF assessed as reduction of ycf24/UPRT genes copy number ratio at 1 uM treated for 48 hrs after 6 hrs infection followed by reinoculated into fresh HFF monolayers measured after 48 hrs by RT-PCR analysis; format: functional
Toxoplasma gondii [20] = assay: Antiparasitic activity against green fluorescent protein expressing hwgprt deficient Toxoplasma gondii RH infected in HFF assessed as reduction of ycf24/UPRT genes copy number ratio at 10 uM […] followed by reinoculated into fresh HFF monolayers measured after 48 hrs by RT-PCR analysis; format: functional
Toxoplasma gondii [21] = assay: Antiparasitic activity against yellow fluorescent protein expressing Toxoplasma gondii 2F-1 infected in HFF treated 6 hrs after infection measured after 48 hrs; format: functional, organism-based
Toxoplasma gondii [22] = assay: Antiparasitic activity against yellow fluorescent protein expressing Toxoplasma gondii 2F-1 infected in HFF treated immediately after infection measured after 48 hrs; format: functional, organism-based; settings: 2F-1, 48 h
Toxoplasma gondii [23] = assay: Antiparasitic activity against green fluorescent protein expressing […] deficient Toxoplasma gondii RH infected in HFF assessed as reduction of ycf24/UPRT genes copy number ratio at 1 uM treated for 48 hrs immediately after infection followed by reinoculated into fresh HFF monolayers measured after 48 hrs by RT-PCR analysis; format: functional
Summary of the method: as §5

Toxoplasma gondii [24] = assay: Antiparasitic activity against green fluorescent protein expressing […] deficient Toxoplasma gondii RH infected in HFF assessed as decrease in density of parasitophorous vacuoles at 10 uM treated 6 hrs after infection measured after 24 hrs by microscopic analysis; format: functional, organism-based
Summary of the method: as §6

Toxoplasma gondii [25] = assay: Antiparasitic activity against green fluorescent protein expressing […] deficient Toxoplasma gondii RH infected in HFF at 5 to 50 uM treated 6 hrs after infection measured after 48 hrs; format: functional, organism-based
Summary of the method: as §1

Toxoplasma gondii [26] = assay: Antiparasitic activity against clindamycin-resistant Toxoplasma gondii 4 infected in HFF assessed as reduction of ycf24/UPRT genes copy number ratio at 5 uM treated for 48 hrs after 6 hrs infection followed by reinoculated into fresh HFF monolayers measured after 48 hrs by RT-PCR analysis; format: functional, organism-based
Toxoplasma gondii [27] = assay: Antiparasitic activity against clindamycin-resistant Toxoplasma gondii 4 infected in HFF assessed as reduction of ycf24/UPRT genes copy number ratio at 5 uM treated for 48 hrs immediately after infection followed by reinoculated into fresh HFF monolayers measured after 48 hrs by RT-PCR analysis; format: functional, organism-based
Summary of the method: as §4

Toxoplasma gondii [28] = assay: Antiparasitic activity against green fluorescent protein expressing […] deficient Toxoplasma gondii RH infected in HFF assessed as reduction of ycf24/UPRT genes copy number ratio at 5 uM treated for 48 hrs immediately after infection followed by reinoculated into fresh HFF monolayers measured after 48 hrs by RT-PCR analysis; format: functional, organism-based
Summary of the method: as §4

Toxoplasma gondii [29] = assay: Antiparasitic activity against green fluorescent protein expressing […] deficient Toxoplasma gondii RH infected in HFF assessed as reduction of ycf24/UPRT genes copy number ratio at 5 uM treated for 48 hrs after 6 hrs infection followed by reinoculated into fresh HFF monolayers measured after 48 hrs by RT-PCR analysis; format: functional, organism-based
Summary of the method: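 HFF monolayers infected with RHΔhxgprt (or Clin^R-4) in 6-well plates; after 6 h medium changed and compound present 42 h; at 48 h parasites reinoculated into fresh HFF for 48 h without compound; parasites pelleted at 2,000 rpm 10 min; qPCR (94 °C 20 s, then 40 cycles 94 °C 3 s/60 °C 30 s) plastid ycf24 vs nuclear UPRT copy ratio.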

Compound: CC[C@H]1OC(=O)[C@H](C)[C@@H](O[C@H]2C[C@@](C)(OC)[C@@H](O)[C@H](C)O2)[C@H](C)[C@@H](O[C@@H]2O[C@H](C)C[C@H](N(C)C)[C@H]2O)[C@](C)(O)C[C@@H](C)CN(C)[C@H](C)[C@@H](O)[C@]1(C)O [AZITHROMYCIN]
- Ratio (Toxoplasma gondii [1]): 10
- Activity (Toxoplasma gondii [2]): Active
- Ratio (Toxoplasma gondii [3]): 15
- IC50 (Toxoplasma gondii [4]): 0.6 µM
- Ratio (Toxoplasma gondii [5]): 18
- Ratio (Toxoplasma gondii [6]): 13
- Ratio (Toxoplasma gondii [7]): 8
- Activity (Toxoplasma gondii [8]): inactive
- Time (Toxoplasma gondii [9]): 9.5 h
- Time (Toxoplasma gondii [10]): >16 h
- IC50 (Toxoplasma gondii [11]): 20 µM
- Ratio (Toxoplasma gondii [12]): 10
- Activity (Toxoplasma gondii [13]): Active
- Activity (Toxoplasma gondii [14]): Active
- Ratio (Toxoplasma gondii [15]): 7
- Ratio (Toxoplasma gondii [16]): 4
- CC50 (HFF): 174 µM
- IC50 (Toxoplasma gondii [17]): 0.6 µM
- Ratio (Toxoplasma gondii [18]): 3
- MIC (Bacillus subtilis): 0.15 µM (≈ 0.112 µg/mL)
- Ratio (Toxoplasma gondii [19]): 3
- Ratio (Toxoplasma gondii [20]): 3
- IC50 (Toxoplasma gondii [21]): 44 µM
- IC50 (Toxoplasma gondii [22]): 29 µM
- Ratio (Toxoplasma gondii [23]): 7
- Activity (Toxoplasma gondii [24]): inactive
- Activity (Toxoplasma gondii [25]): Active

Compound: SPIRAMYCIN
- Ratio (Toxoplasma gondii [26]): 3
- Ratio (Toxoplasma gondii [27]): 8
- Ratio (Toxoplasma gondii [28]): 8
- Ratio (Toxoplasma gondii [29]): 5
